Shown are actives, neighbours in structure and some others; about 2.4% of the full set was active somewhere.
E-sel inducer – E-selectin induction in HUVECs, primary screen, imaging, HUVEC, immunofluorescence imaging, single point | normalized: neutral wells 0, TNF-alpha wells 100 | activation, % at 7.58 µM | hit rate 0.37% among 260,000 | AID 686992, 2013;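 active = mean E-selectin-positive cell signal at least 10% of the positive control, reached in at least 60% of replicates, without over 20% cell loss; inconclusive = no rule given, readout overlaps actives, possibly toxicity-flagged; inactive = the rest, including those meeting only one limit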
Target sequence (P16581 whole entry, looked up): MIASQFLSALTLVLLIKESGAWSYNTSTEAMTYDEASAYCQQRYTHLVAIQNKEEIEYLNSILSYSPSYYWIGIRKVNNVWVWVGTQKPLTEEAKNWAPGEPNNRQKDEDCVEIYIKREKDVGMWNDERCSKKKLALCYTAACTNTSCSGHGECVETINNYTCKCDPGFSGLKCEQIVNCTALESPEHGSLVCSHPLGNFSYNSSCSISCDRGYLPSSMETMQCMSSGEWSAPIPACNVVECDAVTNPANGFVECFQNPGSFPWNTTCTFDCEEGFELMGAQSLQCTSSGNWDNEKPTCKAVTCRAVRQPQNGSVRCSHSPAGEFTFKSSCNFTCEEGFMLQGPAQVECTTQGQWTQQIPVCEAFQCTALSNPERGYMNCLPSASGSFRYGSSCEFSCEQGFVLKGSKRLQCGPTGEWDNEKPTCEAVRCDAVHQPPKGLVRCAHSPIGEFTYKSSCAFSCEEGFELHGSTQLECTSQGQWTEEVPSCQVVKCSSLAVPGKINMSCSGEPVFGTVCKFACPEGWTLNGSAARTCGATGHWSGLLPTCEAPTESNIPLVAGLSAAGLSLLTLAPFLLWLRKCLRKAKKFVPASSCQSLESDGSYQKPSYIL
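Assay system: HUVEC, human umbilical vein endothelial cells / Amount: 3,000 HUVEC/well / Controls: TNF-alpha positive control, DMSO neutral control / Compound dosing: single concentration / Medium: EGM-2 over gelatin coat / Evaluation: percent E-selectin-positive cells / Signal: immunofluorescence imaging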
EWS-Fli block – EWS/Fli-driven NR0B1 reporter inhibitors, primary screen, A673 cells, NR0B1 luciferase, luminescence, MLPCN library; hit rate 0.67% among 350,000; AID 651661, 2012; viability-normalised; inhibition, % at 12.6 µM;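 active = mean inhibition of at least 50% after viability correction, with every replicate also passing that limit; inconclusive = mean reaches 50% but only one of two replicates passes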;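 also: firefly luciferase signal divided by Alamar Blue viability fluorescence both relative to DMSO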
LGR2 antag – inhibitors of bursicon-induced LGR2 CRE-luciferase signal, primary screen, cell-based, HEK293, CRE-luciferase reporter, bursicon stimulation; inhibition, % at 9.99 µM; Drosophila bursicon receptor LGR2 (rickets); hit rate 0.35% among 380,000; bursicon-stimulated, 4 h; AID 720647, 2013;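 active = drop in luminescence signal, shown as inhibition above about 50% in the replicate tests, limit read from the data, passing the limit was not always enough; inconclusive = probably only some replicates passing the limit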;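 also: agonist challenge used bursicon conditioned medium at about half maximal strength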
rRNA inh HTS – reduced GFP signal of wild-type E. coli, primary screen, bacterial rRNA inhibitor project, GFP/RFP fluorescence, OD600, single point | hit rate 1.6% among 350,000 | AID 720706, 2013 | E. coli WT GFP vs humanized-ribosome RFP mutants, 24 h; hits give low values; DMSO median 0, no signal -100 | GFP signal change (wild-type ribosome), % (no concentration beside the values);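 active = significant combined selectivity score with lowered wild-type GFP, culture density cut under 30%, mutant RFP and density less affected; inactive = any of these conditions unmet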
Numbers stand for hits; n = inactive; u = inconclusive; x = no result shown; ! = not confirmed by another sample.

SMILES	E-sel inducer	EWS-Fli block	LGR2 antag	rRNA inh HTS
COc1ccc(NC(=O)N2CCCCN3[C@H](CO)[C@@H](c4ccc(C5=CCCCC5)cc4)[C@H]3C2)cc1	n	n	n	n
COc1ccc2c3c([nH]c2c1)[C@@H](CO)N(C)CC31CCN(C(=O)Nc2c(C)noc2C)CC1	n	n	n	n
Cc1cccc(NC(=S)N2CCN(c3ccccn3)CC2)c1	x	n	n	n
O=C(/C=C/c1cccc([N+](=O)[O-])c1)c1ccc([N+](=O)[O-])o1	n	80.9	n	n
CO[C@H]1CN(C)C(=O)c2cc(NC(=O)c3ccc(-c4ccccc4)cc3)ccc2OC[C@@H](C)NC[C@H]1C	n	n	n	n
CCCCSc1nnc(-c2ccccc2N)c(=O)[nH]1	x	n	n	n
CCOC(=O)C1CCCN(Cc2ccc(-c3ccccc3)cc2)C1 (stereo not given)	x	n	n	-25
CN(C)c1ccc(/C=N/N=C/c2ccccc2O)cc1	x	x	56	x
CCOC(=O)c1ccc(NC(=O)CNNC(=O)COc2ccccc2C)cc1	x	n	n	-29
CN(C(=O)c1ccccc1C(=O)OCC(=O)c1ccccc1)c1ccccc1	x	n	n	n
COc1ccc(-n2c(C)cc(C(=O)COC(=O)Cc3n[nH]c(=O)c4ccccc34)c2C)cc1	x	n	n	n
COc1ccccc1-c1ccccc1[C@H]1[C@@H](CO)N(C(=O)C2CC2)[C@H]1C#N	n	n	n	n
CCN(CC)CCN(C(=O)c1ccc2ccccc2c1)c1nc2ccc(OC)cc2s1	n	x	n	-19
CC[N+](CC)(CC#Cc1ccccc1)CC(=O)c1ccc(Cl)cc1	n	n	n	-23.0
COc1ccc(/C=N/NC(=S)Nc2cccc(C(=O)O)c2)cc1OC	n	n	82	n
CC(C)NC(=O)N[C@@H]1CC[C@H](CCNC(=O)C2CCOCC2)O[C@@H]1CO	n	n	n	n
Cc1c(NC(=O)c2ccc([N+](=O)[O-])o2)cccc1-c1nc2ncccc2o1	n	n	n	-24
CC(C)C(=O)Nc1ccc2c(c1)C(=O)N(C)[C@H]1CC[C@H](CC(=O)N[C@H](C)c3ccccc3)O[C@H]1CO2	n	n	n	n
Cc1cccc(C)c1NC(=O)CN(C)CC(=O)Nc1ccccc1Oc1ccccc1	n	n	n	n
N#Cc1cccc(-c2ccc(C3[C@@H]4CN(C(=O)Nc5ccc(C(F)(F)F)cc5)C[C@H]3N4)cc2)c1 (stereo not given in full)	n	n	n	n
CCOC(=O)Cc1csc(NC(=O)Nc2ccc(OC(F)(F)F)cc2)n1	n	n	n	-21
CC(=O)N1[C@H](CO)[C@@H](c2ccccc2)C12CN(Cc1nccs1)C2	n	n	n	n
COCc1cn([C@@H]2C[C@@H]3O[C@H](CO)CC[C@@H]3O[C@@H]2CCc2ccc(-c3ccc(OC)cc3)cc2)nn1	x	n	x	x
CCN(CC)C(=O)CSc1nc2c(sc(=S)n2-c2ccc(C)cc2C)c(=O)[nH]1	x	n	n	-27.4
COc1cc(/C=C/C(=O)OCC(=O)Nc2ccc(Cl)cn2)ccc1O	46.5	n	n	n
SMILES	E-sel inducer	EWS-Fli block	LGR2 antag	rRNA inh HTS
Cc1ccccc1/C=N/Nc1nc2ccccc2[nH]1	x	n	n	n
C[C@@H]1CC(=O)N[C@@H](c2ccccc2)C/C=C\C[C@H](c2ccccc2)NC1=O	x	x	x	n
CCOC(=O)C1CCCN(C(=O)C(C)(C)Oc2ccc(Cl)cc2)C1 (stereo not given)	x	n	n	-30
COc1ccc(S(=O)(=O)Nc2ccc3c(c2)C(=O)N([C@@H](C)CO)C[C@H](C)[C@H](CN(C)Cc2ccc(Cl)c(Cl)c2)O3)cc1	n	n	n	n
COc1ccc(-c2cc(=O)c3cc(O)ccc3o2)cc1	x	n	n	x
COC(=O)C1=C(C)N(Cc2cccc(C(F)(F)F)c2)C(=NCc2ccc(OC)cc2)NC1c1cccc(Cl)c1 (stereo not given)	n	n	59	n
O=C(CSc1ccccn1)N/N=C/c1cc([N+](=O)[O-])ccc1O	n	n	n	-19
COc1ccc(S(=O)(=O)N(C)C[C@H]2Oc3ccc(NC(=O)Nc4ccc5c(c4)OCO5)cc3CC(=O)N([C@H](C)CO)C[C@H]2C)cc1	36	n	n	n
CCC(=O)Nc1sc(Cc2ccccc2)c(C)c1C(N)=O	n	n	n	n
O=C(Nc1ccccc1Cl)N1C[C@H]2[C@@H](c3ccccc31)[C@H](CO)N2Cc1ccccc1	n	n	n	-23
CCOCCN1CCN(C2c3ccccc3CSc3ccccc32)CC1 (stereo not given)	n	n	n	-25
COc1ccc(Cl)cc1NC(=O)CN(C)S(=O)(=O)c1cccs1	x	n	n	-32.5
CCO[C@H]1OC(C(=O)N2CCCCCCC2)=C[C@@H](C2CC2)[C@@H]1CCCO	x	n	x	x
CC(C)(c1ccccc1)c1ccc(OCC(O)CNC2CCN(Cc3ccccc3)CC2)cc1 (stereo not given)	n	n	104	n
CCN1CCN(CCCNC(=O)c2ccc3c(c2)NC(=O)/C(=C\c2cccc(C)c2)S3)CC1	x	60	n	n
C[C@@H]1CCCCO[C@H](CN(C)C(=O)c2ccncc2)[C@H](C)CN([C@H](C)CO)C(=O)c2cc(NS(=O)(=O)c3cccs3)ccc2O1	n	n	n	n
C(=Cc1cccnc1)c1ccncc1	n	n	n	n
COc1ccc2c3c(n(C)c2c1)[C@@H](CO)N(C(=O)NC(C)C)CC31CN(CC2CCCC2)C1	n	n	n	n
COc1ccc(CN(C)C[C@@H]2Oc3ccc(NC(=O)Nc4ccc(F)cc4)cc3CC(=O)N([C@H](C)CO)C[C@@H]2C)cc1	76	n	n	n
Cc1cc(C)c(C#N)c(SCS(=O)Cc2ccccc2)n1 (stereo not given)	x	x	n	x
COC(=O)[C@@]1(CCS(=O)(=O)c2ccccc2)COC(c2ccc(OCCCO)cc2)=N1	x	79.8	x	x
COc1ccc(CN(C)C[C@@H]2OCCCC[C@H](C)Oc3ccc(NC(=O)Nc4ccc(C(F)(F)F)cc4)cc3C(=O)N([C@@H](C)CO)C[C@@H]2C)cc1	x	82.9	x	n
OC(COC(c1ccccc1)c1ccccc1)CN1CCOCC1 (stereo not given)	72	n	n	n
COc1cc(CO)cc(Br)c1OCC(=O)Nc1cccc2ccccc12	n	n	n	-24
COc1cc(OC)c2c(-c3cccc(-c4ccc(C#N)cc4)c3)cc(=O)oc2c1	n	56.1	n	n
O=C(O)c1ccc(N/N=C/c2cn(Cc3ccc(F)cc3)c3ccccc23)cc1	n	n	n	-34
COc1cc(C2C(C#N)=C(N)Oc3cc4c(cc32)OCO4)cc(OC)c1OC (stereo not given)	x	62	n	n
C[C@H]1CN([C@@H](C)CO)S(=O)(=O)c2ccc(-c3cccnc3)cc2O[C@@H]1CN(C)CC1CCOCC1	n	n	n	n
